# Source: publication PMC8992012 (Bioorganic & medicinal chemistry, 2021)
# Entries after “also recorded” stand apart in the source; their conditions may differ.
# What was measured:
# [1] = test system: NF-κB; test: NF-κB activation using THP1-Blue NF-κB cells; assay type: cell-based, human; conditions: for NF-κB activity (in words, SAR text to Table 1): compound alone, 5 μM; for NF-κB activity (in words, SAR text to Table 1) / EC50: 20h; for EC50: read-out: EC50 NF-κB induction in the presence of LPS, with LPS (10 ng/mL), THP1-Blue NF-κB cells, SEAP; for activation at 5 µM: Homo sapiens, 20 h, read-out: NF-κB SEAP Compound alone % Activation; for NF-κB induction in the presence of LPS (in words, Fig. 6): compared to compound 1
# Method in brief: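 THP1-Blue NF-κB cells carry a stably integrated NF-κB-inducible SEAP. They were plated at 10^5 cells/well in RPMI with 10% FBS, penicillin, streptomycin and Normocin, then treated for 20 h with 5 μM test compound (0.5% DMSO final), alone or with LPS at 10 ng/mL. Supernatant SEAP was read colorimetrically at 630 nm. Signals were two-point normalized: baseline (vehicle or LPS) 100%, reference hit 200%.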
# [2] = test system: IL-8; test: IL-8 release in THP-1 cells; assay type: cell-based, human; conditions: 5 μM compound; for IL-8 induction with LPS: LPS 1 ng/mL, compared to Veh+LPS; for IL-8 induction, compound alone: without LPS, compared to Veh
# Method in brief: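 THP-1 cells were exposed overnight to 5 μM test compound or vehicle (0.5% DMSO), with or without LPS at 1 ng/mL. Secreted IL-8 in a portion of the supernatant was quantified by ELISA.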
Compound,"NF-κB activity (in words, SAR text to Table 1) [1]",also measured
"Cc1ccc(Br)c(-c2csc(NC(=O)c3ccc(S(=O)(=O)N4CCCCC4)cc3)n2)c1 [Compound 12d, N-(4-(2-bromo-5-methylphenyl)thiazol-2-yl)-4-(piperidin-1-ylsulfonyl)benzamide]",active; also recorded: most active,"EC50 [1]: 4.5 µM; IL-8 induction with LPS [2]: significantly enhanced; IL-8 induction, compound alone [2]: induced IL-8"
"CCCC#Cc1sc(NC(=O)c2ccc(S(=O)(=O)N3CCCCC3)cc2)nc1-c1cc(C)ccc1C [Compound 18q, N-(4-(2,5-dimethylphenyl)-5-(pent-1-yn-1-yl)thiazol-2-yl)-4-(piperidin-1-ylsulfonyl)benzamide]",very potent; also recorded: most active,"EC50 [1]: 1.7 µM; IL-8 induction with LPS [2]: significantly enhanced; IL-8 induction, compound alone [2]: induced IL-8"
"Cc1ccc(C)c(-c2csc(NC(=O)c3ccc(S(=O)(=O)N4CCCCC4)c(N)c3)n2)c1 [Compound 42k, 3-amino-N-(4-(2,5-dimethylphenyl)thiazol-2-yl)-4-(piperidin-1-ylsulfonyl)benzamide]",decline in activity,
"Cc1ccc(C)c(-c2csc(NC(=O)c3ccc(SC4CCCCC4)cc3)n2)c1 [Compound 45a, 4-(cyclohexylthio)-N-(4-(2,5-dimethylphenyl)thiazol-2-yl)benzamide]",none of these modifications at site E was tolerated,
"Cc1ccc(C)c(-c2csc(NC(=O)c3ccc(S(=O)(=O)C4CCCCC4)cc3)n2)c1 [Compound 45b, 4-(cyclohexylsulfonyl)-N-(4-(2,5-dimethylphenyl)thiazol-2-yl)benzamide]",none of these modifications at site E was tolerated,
"Cc1ccc(C)c(-c2csc(NC(=O)c3ccc(C(=O)N4CCCCC4)cc3)n2)c1 [Compound 45c, N-(4-(2,5-dimethylphenyl)thiazol-2-yl)-4-(piperidine-1-carbonyl)benzamide]",none of these modifications at site E was tolerated,
"Cc1ccc(C)c(-c2csc(NC(=O)c3cccc(C(=O)N4CCCCC4)c3)n2)c1 [Compound 45d, N-(4-(2,5-dimethylphenyl)thiazol-2-yl)-3-(piperidine-1-carbonyl)benzamide]",none of these modifications at site E was tolerated,activation at 5 µM [1]: 100%
"Cc1ccc(C)c(-c2csc(NS(=O)(=O)c3ccc(C(=O)N4CCCCC4)cc3)n2)c1 [Compound 51, N-(4-(2,5-dimethylphenyl)thiazol-2-yl)-4-(piperidine-1-carbonyl)benzenesulfonamide]",inactive,
"CCCN(CC)S(=O)(=O)c1ccc(C(=O)Nc2nc(-c3cc(C)ccc3C)cs2)cc1 [Compound 54a, N-(4-(2,5-dimethylphenyl)thiazol-2-yl)-4-(N-ethyl-N-propylsulfamoyl)benzamide]",active,
"CCCN(CCC)S(=O)(=O)c1ccc(C(=O)Nc2nc(-c3cc(C)ccc3C)cs2)cc1 [Compound 54b, N-(4-(2,5-dimethylphenyl)thiazol-2-yl)-4-(N,N-dipropylsulfamoyl)benzamide]",active,
"CCCCN(CCCC)S(=O)(=O)c1ccc(C(=O)Nc2nc(-c3cc(C)ccc3C)cs2)cc1 [Compound 54c, 4-(N,N-dibutylsulfamoyl)-N-(4-(2,5-dimethylphenyl)thiazol-2-yl)benzamide]",lost activity,
"CCN(c1ccccc1)S(=O)(=O)c1ccc(C(=O)Nc2nc(-c3cc(C)ccc3C)cs2)cc1 [Compound 54d, N-(4-(2,5-dimethylphenyl)thiazol-2-yl)-4-(N-ethyl-N-phenylsulfamoyl)benzamide]",inactive,
"Cc1ccc(C)c(-c2csc(NC(=O)c3ccc(S(=O)(=O)NC4CCCCC4)cc3)n2)c1 [Compound 54e, 4-(N-cyclohexylsulfamoyl)-N-(4-(2,5-dimethylphenyl)thiazol-2-yl)benzamide]",inactive,activation at 5 µM [1]: 100%
"Cc1ccc(C)c(-c2csc(NC(=O)c3ccc(S(=O)(=O)N4CCN(C(=O)OC(C)(C)C)CC4)cc3)n2)c1 [Compound 54f, tert-butyl 4-((4-((4-(2,5-dimethylphenyl)thiazol-2-yl)carbamoyl)phenyl)sulfonyl)piperazine-1-carboxylate]",inactive,
"CCOC1CCN(S(=O)(=O)c2ccc(C(=O)Nc3nc(-c4cc(C)ccc4C)cs3)cc2)CC1 [Compound 54g, N-(4-(2,5-dimethylphenyl)thiazol-2-yl)-4-((4-ethoxypiperidin-1-yl)sulfonyl)benzamide]",very potent,
"CCCC1CCN(S(=O)(=O)c2ccc(C(=O)Nc3nc(-c4cc(C)ccc4C)cs3)cc2)CC1 [Compound 54h, N-(4-(2,5-dimethylphenyl)thiazol-2-yl)-4-((4-propylpiperidin-1-yl)sulfonyl)benzamide]",very potent; also recorded: most active,"EC50 [1]: 0.9 µM; IL-8 induction with LPS [2]: significantly enhanced; IL-8 induction, compound alone [2]: induced IL-8"
"Cc1ccc(C)c(-c2csc(NC(=O)c3ccc(S(=O)(=O)N4CCNCC4)cc3)n2)c1 [Compound 54i, N-(4-(2,5-dimethylphenyl)thiazol-2-yl)-4-(piperazin-1-ylsulfonyl)benzamide]",inactive,
"CC(=O)N1CCN(S(=O)(=O)c2ccc(C(=O)Nc3nc(-c4cc(C)ccc4C)cs3)cc2)CC1 [Compound 54j, 4-((4-acetylpiperazin-1-yl)sulfonyl)-N-(4-(2,5-dimethylphenyl)thiazol-2-yl)benzamide]",inactive,
"CCCN1CCN(S(=O)(=O)c2ccc(C(=O)Nc3nc(-c4cc(C)ccc4C)cs3)cc2)CC1 [Compound 54k, N-(4-(2,5-dimethylphenyl)thiazol-2-yl)-4-((4-propylpiperazin-1-yl)sulfonyl)benzamide]",inactive,activation at 5 µM [1]: 100%
"CCCC1CCN(S(=O)(=O)c2ccc(C(=O)Nc3nc(-c4cc(C)ccc4Br)cs3)cc2)CC1 [Compound 55, N-(4-(2-bromo-5-methylphenyl)thiazol-2-yl)-4-((4-propylpiperidin-1-yl)sulfonyl)benzamide]",retained NF-κB activity,
"CCCC#Cc1sc(NC(=O)c2ccc(S(=O)(=O)N3CCC(CCC)CC3)cc2)nc1-c1cc(C)ccc1C [Compound 57, N-(4-(2,5-dimethylphenyl)-5-(pent-1-yn-1-yl)thiazol-2-yl)-4-((4-propylpiperidin-1-yl)sulfonyl)benzamide]",significant loss of activity,
"CCCC#Cc1sc(NC(=O)c2ccc(S(=O)(=O)N3CCCCC3)cc2)nc1-c1cc(C)ccc1Br [Compound 60, N-(4-(2-bromo-5-methylphenyl)-5-(pent-1-yn-1-yl)thiazol-2-yl)-4-(piperidin-1-ylsulfonyl)benzamide]",retained NF-κB activity,
"CCCC#Cc1sc(NC(=O)c2ccc(S(=O)(=O)N3CCC(CCC)CC3)cc2)nc1-c1cc(C)ccc1Br [Compound 61, N-(4-(2-bromo-5-methylphenyl)-5-(pent-1-yn-1-yl)thiazol-2-yl)-4-((4-propylpiperidin-1-yl)sulfonyl)benzamide]",significant loss of activity,
"Cc1ccc(N=[N+]=[N-])cc1-c1csc(NC(=O)c2ccc(S(=O)(=O)N3CCCCC3)cc2)n1 [Compound 63, N-(4-(5-azido-2-methylphenyl)thiazol-2-yl)-4-(piperidin-1-ylsulfonyl)benzamide]",,"NF-κB induction in the presence of LPS (in words, Fig. 6) [1]: retained activity"
"Cc1ccc(N=[N+]=[N-])c(-c2csc(NC(=O)c3ccc(S(=O)(=O)N4CCCCC4)cc3)n2)c1 [Compound 66, N-(4-(2-azido-5-methylphenyl)thiazol-2-yl)-4-(piperidin-1-ylsulfonyl)benzamide]",,"NF-κB induction in the presence of LPS (in words, Fig. 6) [1]: inactive"
"C#CC1CCN(S(=O)(=O)c2ccc(C(=O)Nc3nc(-c4cc(C)ccc4C)cs3)cc2)CC1 [Compound 68d, N-(4-(2,5-dimethylphenyl)thiazol-2-yl)-4-((4-ethynylpiperidin-1-yl)sulfonyl)benzamide]",,"NF-κB induction in the presence of LPS (in words, Fig. 6) [1]: modestly active"
"C#CC1CCN(S(=O)(=O)c2ccc(C(=O)Nc3nc(-c4cc(N=[N+]=[N-])ccc4C)cs3)cc2)CC1 [Compound 69, N-(4-(5-azido-2-methylphenyl)thiazol-2-yl)-4-((4-ethynylpiperidin-1-yl)sulfonyl)benzamide]",,"NF-κB induction in the presence of LPS (in words, Fig. 6) [1]: perfect overlapping dose-response curve"
